Series [1] is described as follows: Selectivity index, ratio of IC50 for cytotoxicity against African green monkey Vero E6 cells to MIC50 for antimycobacterial activity against Mycobacterium bovis BCG ATCC 35734. The note with it: read-out: Selectivity Index. The format is toxicity, cell-based, Vero C1008.
A short description of series [2]: Selectivity index, ratio of IC50 for cytotoxicity against African green monkey Vero E6 cells to MIC50 for antimycobacterial activity against Mycobacterium tuberculosis H37Rv ATCC 27294. The format is toxicity, cell-based, Vero C1008. Particulars: read-out: Selectivity Index. Put shortly:
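SI is the ratio of a Vero E6 IC50 to an H37Rv MIC50. Vero E6 cells in DMEM + 10% heat-inactivated FBS, 1% penicillin; 30,000 cells/well, 24 h adherence, then compound for 48 h (0.5% DMSO), 37°C, 5% CO2. MTS read at 490 nm after 3 h; IC50 from sigmoidal viability fit, ≥3 determinations. MIC50 by broth dilution: 50% growth inhibition versus drug-free control.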

A short description of series [3]: Aqueous solubility of compound at pH 7.4 measured after 24 hrs. The format is physicochemical. Particulars: buffer. The method in brief:
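Stock in DMSO diluted to 100 μM in Universal buffer pH 7.4 with 1% DMSO. Agitated on filter plates for 24 h at 25°C, then filtered and the filtrate diluted with acetonitrile. Concentration read by UV absorbance against calibration curves made in buffer/acetonitrile 80:20. At least 3 occasions, using different stocks.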

For the compound `Cc1nc2c(n1CCCCCCCCCCC[P+](c1ccccc1)(c1ccccc1)c1ccccc1)C(=O)c1ccccc1C2=O`, the selectivity ratio in series [1] amounted to 11; in series [2], 5.
For the compound `Cc1nc2c(n1CCCCCCCCCCC[P+](C1CCCCC1)(C1CCCCC1)C1CCCCC1)C(=O)c1ccccc1C2=O`, in series [1], the selectivity ratio was determined as 7.
Turning to `Cc1nc2c(n1CCCCCCCCC[P+](c1ccccc1)(c1ccccc1)c1ccccc1)C(=O)c1ccccc1C2=O`, the values for the selectivity ratio in series [1] and in series [2] were 21 and 34, respectively.
A word on the solubility: it is the concentration that dissolves in the medium under given conditions. As to `CCCCn1c2c([n+](C3CCC4(CCCCC4)CC3)c1C)C(=O)c1ccccc1C2=O.[Br-]`, the concentration in solution in series [3] (solubility at 24 h) was 118 µM.
On the same count and under the same terms, the figure for `CCCCCCCCn1c2c([n+](CCCC)c1C)C(=O)c1ccccc1C2=O.[Br-]` is 118 µM.

(Values after ChEMBL document CHEMBL5104224, “Alkyltriphenylphosphonium turns naphthoquinoneimidazoles into potent membrane depolarizers against mycobacteria” (RSC Med Chem, 2022).)
